Screens (PubChem)
Compounds with a hit are over-represented: about 1.9% of the library has one in this group of screens.
CHRM4 agonist = CHRM4 agonism in calcium assay; P08173; CHO-K1 hM4/Gqi5, Fluo-8 calcium fluorescence; vehicle 0%, full acetylcholine response 100%; activation, % at 3 µM; actives 0.14% (n = 360,000); AID 624127;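 active = activation above the run mean over all test wells plus 3 SD, cut at about 32% in these data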;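 note: peak over basal fluorescence ratio per well then scaled between controls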
CHRM4 PAM = positive allosteric modulators of human muscarinic M4 receptor | P08173 | CHO-K1 hM4/Gqi5, Fluo-8 calcium fluorescence, ACh EC20; 0% = ACh EC20, 100% = maximal ACh | activation, % at 3 µM | actives 0.4% (n = 360,000);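 active = activation above its plate's cutoff, the mean activation of sample wells plus 3 SD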
CHRM5 agonist = agonists of human muscarinic M5 receptor (CHRM5); AID 624037; P08912; actives 0.19% (n = 360,000); activation, % at 3 µM; CHO-K1 hM5 cells, Fluo-8 calcium fluorescence; 0% DMSO wells, 100% maximal acetylcholine response;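 active = activation above the run's mean over test compounds plus 3 SD, cut at about 23% in these data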;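 note: signal is peak over basal fluorescence ratio across the kinetic read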
Target sequence (P08912 whole entry, looked up): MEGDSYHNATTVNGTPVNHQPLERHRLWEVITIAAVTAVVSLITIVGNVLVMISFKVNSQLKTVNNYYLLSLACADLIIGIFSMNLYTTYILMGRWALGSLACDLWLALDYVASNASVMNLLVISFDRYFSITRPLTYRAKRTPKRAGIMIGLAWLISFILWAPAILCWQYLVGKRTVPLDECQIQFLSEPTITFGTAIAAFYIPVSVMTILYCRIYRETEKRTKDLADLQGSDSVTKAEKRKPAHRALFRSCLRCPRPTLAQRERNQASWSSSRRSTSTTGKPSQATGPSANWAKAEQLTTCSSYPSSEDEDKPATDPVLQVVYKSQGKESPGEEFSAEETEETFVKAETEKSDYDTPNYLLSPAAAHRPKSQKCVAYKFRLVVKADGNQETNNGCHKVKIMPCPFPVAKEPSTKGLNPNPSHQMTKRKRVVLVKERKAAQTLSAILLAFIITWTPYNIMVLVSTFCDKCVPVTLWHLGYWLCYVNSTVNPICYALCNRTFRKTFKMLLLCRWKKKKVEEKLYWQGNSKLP
CHRM5 PAM = positive allosteric modulators of human muscarinic M5 receptor; P08912; CHO-K1 hM5, Fluo-8 calcium, ACh EC20 PAM; 0% = ACh EC20, 100% = ACh EC100; activation, % at 3 µM; actives 0.3% (n = 360,000); AID 624038;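 active = activation above the run cutoff, the mean activation of all test compounds plus 3 SD, cut at about 18% in these data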
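System: CHO-K1 cell line with stable human muscarinic M5 receptor expression | Also added: EC20 acetylcholine as agonist stimulus | Compound: One concentration, 3 µM final (nominal) | Timing: Fluo-8 loading 80 min at 37 °C plus 30 min room temperature | Measured by: Fluo-8 calcium dye fluorescence, kinetic read | Read-out basis: % activation, ACh-normalized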
M5 antag = blocks acetylcholine activation of human M5 receptor. CHO-hM5 cells, Fluo-8 calcium fluorescence, ACh EC80. AID 624040. inhibition, % at 3 µM. actives 0.59% (n = 360,000);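 active = inhibition above a per-plate cutoff, the mean of that plate's test compounds plus 3 SD, cut at about 27% in these data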
M4 antag = CHRM4 antagonism in calcium assay; inhibition, % at 3 µM; CHO-hM4 cells, ACh EC80, Fluo-8 calcium fluorescence; actives 0.73% (n = 360,000); AID 624125; P08173;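 active = inhibition above its plate's cutoff, the mean inhibition of sample wells plus 3 SD, cut at about 27% in these data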
Large screens that a line does not name were inactive.

O=[N+]([O-])c1cc(C(F)(F)F)ccc1SCC(O)CO (stereo unspecified)	CHRM5 PAM 26
O=C1CC(c2ccc(F)cc2)Sc2ccccc2N1 (stereo unspecified)	none
CCOC(=O)C1(CCOc2ccccc2)CCN(Cc2ccc(O)cc2)CC1	M5 antag 28
Cc1ccc(S(=O)(=O)Nc2cccc(C(=O)NCc3ccccn3)c2)cc1F	none
O=S(=O)(c1ccc(F)cc1)N1CC2CCCN2c2ccc(C(F)(F)F)cc21 (stereo unspecified)	M4 antag 39
COc1ccccc1N1C(=O)C2C(C(=O)c3ccccc3)=NN(c3ccc(Br)cc3)C2C1=O (stereo unspecified)	M4 antag 37.5
CCN(CC)CC(=O)Nc1scc2c1c(=O)oc1ccccc12	none
COc1ccc(S(=O)(=O)N2CCSCC2)cc1C(N)=O	CHRM4 PAM 14
COc1ccccc1C(CNC(=O)C(C)(C)Oc1ccc(Cl)cc1)N1CCCC1 (stereo unspecified)	M5 antag 71.8
CCCCSCCCNC(=S)Nc1ccccc1C	none
O=C(NCc1ccc2c(c1)OCO2)Nc1ccc([N+](=O)[O-])cc1	M5 antag 37.7
COC(=O)[C@]1(C)CCC[C@@]2(C)C3CC[C@@]4(C)C[C@]3(CCC21)CC4=NO (stereo partly specified)	none
Cc1cn([C@H]2C[C@H](O)[C@@H](CNC(=O)[C@H](N)C3CC3)O2)c(=O)[nH]c1=O	none
COc1ccc(CN(C)C(=O)c2cc(-c3ccc(OC)c(OC)c3)nc3ccccc23)c(OC)c1	M4 antag 26.6
CCSc1nncn1/N=C/c1ccc(OC)c(OC)c1	none
Cc1cccc(-n2cnc3sc(C)c(C)c3c2=O)c1	M5 antag 35
COc1cc2sc(-c3ccccc3OC)c(-c3ccc(OCCN4CCCCC4)cc3)c2cc1OC	none
Cc1ccc2c(C(=O)CN3CCOCC3)c(C)[nH]c2c1	CHRM5 PAM 24.5
COc1cc(OC)c(C2C(C#N)=C(N)Oc3cc(C)n(CCCN4CCOCC4)c(=O)c32)cc1OC (stereo unspecified)	none
COc1ccc(C2NC(=S)N3C(c4ccc(OC)cc4)NC(=S)N23)cc1 (stereo unspecified)	none
CC1=NOC(=O)/C1=C\c1ccc(-c2cccc(Cl)c2)o1	M4 antag 53.6
COc1ccc(NC(=O)/C(Cl)=C(/Cl)S(=O)Cc2ccc(Cl)cc2)cn1 (stereo unspecified)	M4 antag 30.2
COc1ccc(C(=O)/C=C/c2ccc(N(C)C)cc2)c(OC)c1	CHRM4 agonist 114.5, CHRM5 agonist 146.0, M5 antag 51.6, M4 antag 36.4
CC(C)CN(CCNC(=O)CC1Oc2ccccc2NC1=O)CC(C)C (stereo unspecified)	none
CCOC(=O)[C@]12CCC=C1N(Cc1ccco1)C(=O)[C@H](CC(=O)N1CCCCC1)C2	none
COc1ccccc1NS(=O)(=O)c1cccc(NC(=O)Nc2ccccc2)c1	CHRM4 agonist 34.8, M5 antag 59.5, M4 antag 60.5
CNC(=O)/C(C#N)=C/c1ccc(OCCOc2ccccc2)cc1	none
CCN(CC)S(=O)(=O)c1ccc(Cl)c(C(=O)NCc2ccco2)c1	none
CCOC(=O)c1ccc(NC(=O)C2CCCN(S(=O)(=O)c3ccc(F)cc3)C2)cc1 (stereo unspecified)	M5 antag 32, M4 antag 37
CC1(C)CC(=O)C2=C(C1)NC(=O)CC2c1cc2c(cc1Br)OCO2 (stereo unspecified)	CHRM4 PAM 24.0
Cc1cccc2cc(CN(CC3CCCO3)C(=O)NC3CCCCC3)c(=O)[nH]c12 (stereo unspecified)	none
OCCNC(=S)NCCc1ccccc1	none
COc1ccc(OC)c(NC(=O)C2(C)CCN2C(=O)C(C)(C)c2ccccc2)c1 (stereo unspecified)	none
Cn1nc(C(=O)NCc2cccnc2)c2ccccc2c1=O	CHRM5 PAM 19.7
CC(=O)Nc1ccc2c(c1)CCc1ccccc1-2	none
O=C(NC1(C(=O)O)CCCC1)c1ccccc1	CHRM4 PAM 16.4
CC(=O)Nc1ccc(OCC(=O)c2ccc(C)cc2C)cc1	none
Cc1noc(C)c1NC(=O)N(C)C[C@H]1Oc2ccc(NS(=O)(=O)c3c(C)noc3C)cc2C(=O)N([C@H](C)CO)C[C@@H]1C	none
NC(=O)C1CCN(Cc2ccc(OCc3ccccc3)cc2)CC1	none
CC(=O)c1ccc(NC(=O)C2CCCN(S(=O)(=O)c3cccc4nonc34)C2)cc1 (stereo unspecified)	none
COc1cccc(C(=O)N2CCC[C@H]2C(=O)N2CCC[C@H]2C(=O)N[C@H](C)c2ccccc2)c1	none
CC(=O)c1sc(NC(=O)CCS(=O)(=O)c2ccccc2)nc1C	CHRM4 PAM 17
COc1ccc(-c2nc(CS(=O)(=O)CC(=O)NCc3ccc4c(c3)OCO4)c(C)o2)cc1	CHRM5 PAM 26.1
CN(C)S(=O)(=O)c1ccc(N2CCCC2)c(C(=O)OCC(=O)N2CCN(c3ccccc3)CC2)c1	none
Cc1ccc(S(=O)(=O)C=CS(=O)(=O)c2ccc(C)cc2)cc1	M4 antag 32
CCCCCC(=O)N1C[C@H](n2cc(C3CC3)nn2)[C@@H](O)C[C@@H]1c1ccccc1	none
Cc1ccc(S(=O)(=O)N2CCC(=O)N(CCOC(=O)Nc3cccc(Cl)c3)CC2)cc1	CHRM5 PAM 30.2
c1ccc(Nc2cccc3ccccc23)cc1	none
CC1O[C@@H](O[C@H](C)CC[C@@H](C)O[C@H]2OC(C)[C@@H](O)C[C@H]2O)C(O)C[C@H]1O (stereo partly specified)	none
Cc1ccc(NC(=O)c2cc(N3C(=O)C=CC3=O)ccc2N2CCOCC2)cc1	CHRM5 PAM 20.6
Cc1c(C(=O)NC2CCS(=O)(=O)C2)oc2ccccc12 (stereo unspecified)	M5 antag 27
COc1cc(-c2n[nH]c(=S)n2/N=C/c2cccn2C)cc(OC)c1OC	CHRM4 agonist 51, CHRM5 agonist 50
